Test results reported in ChEMBL document CHEMBL4033658, “Design and expeditious synthesis of organosilanes as potent antivirals targeting multidrug-resistant influenza A viruses” (Eur J Med Chem, 2017).
pEC50: −log10 of the molar value.

Assays:
Influenza A virus [1] = test: Inhibition of Influenza A virus AM2 proton channel expressed in Xenopus laevis frog oocytes at 100 uM after 2 mins by electrophysiological two-electrode voltage clamp assay; type: cell-based
In short: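 Two-electrode voltage clamp on oocytes microinjected with RNA for AM2-WT or AM2-S31N. Compound at 100 µM for 2 min at pH 5.5. Read-out is percent inhibition of AM2 current, mean of three independent measurements.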

MDCK = test: Cytotoxicity against MDCK cells after 48 hrs by neutral red uptake assay; type: cell-based, Canis lupus familiaris; details: dog
In short: (§1)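 Serially diluted compound in serum-free DMEM for 48 h at 37 °C, 5% CO2. Neutral red 40 µg/mL for 4 h, absorbance read at 540 nm. CC50 from variable-slope dose-response fit.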

[2] = Antiviral activity against Influenza A virus A/WSN/33(H1N1) infected in MDCK cells expressing ST6Gal 1 preincubated with virus and cells for 30 mins followed viral infection measured after 2 to 3 days by naphthalene black dye-based plaque reduction assay; type: functional, cell-based, Influenza A virus (A/WSN/1933(H1N1))
[3] = Selectivity index, ratio of CC50 for MDCK cells to EC50 for Influenza A virus A/WSN/33 (H1N1); type: toxicity; details: dog, read-out: Ratio CC50/EC50
[4] = Selectivity index, ratio of CC50 for human A549 cells to EC50 for Influenza A virus A/Washington/29/2009 (H1N1); type: toxicity; details: read-out: Ratio CC50/EC50
[5] = Antiviral activity against Influenza A virus A/Denmark/528/2009(H1N1) infected in MDCK cells expressing ST6Gal 1 preincubated with virus and cells for 30 mins followed viral infection measured after 2 to 3 days by naphthalene black dye-based plaque reduction assay; type: functional, cell-based
[6] = Selectivity index, ratio of CC50 for human A549 cells to EC50 for Influenza A virus A/Denmark/524/2009 (H1N1); type: toxicity; details: read-out: Ratio CC50/EC50
[7] = Selectivity index, ratio of CC50 for human A549 cells to EC50 for Influenza A virus A/Texas/04/2009 (H1N1); type: toxicity; details: read-out: Ratio CC50/EC50
[8] = Antiviral activity against Influenza A virus A/California/07/2009(H1N1) infected in MDCK cells expressing ST6Gal 1 preincubated with virus and cells for 30 mins followed viral infection measured after 2 to 3 days by naphthalene black dye-based plaque reduction assay; type: functional, cell-based
A549 = test: Cytotoxicity against human A549 cells after 48 hrs by neutral red uptake assay; type: cell-based; details: a549, 48 h; in short: as §1
Influenza A virus [9] = test: Antiviral activity against Influenza A virus A/Denmark/524/2009 (H1N1) infected in MDCK cells expressing ST6Gal 1 preincubated with virus and cells for 30 mins followed viral infection measured after 2 to 3 days by naphthalene black dye-based plaque reduction assay; type: functional, cell-based
[10] = Antiviral activity against Influenza A virus A/Texas/04/2009(H1N1) infected in MDCK cells expressing ST6Gal 1 preincubated with virus and cells for 30 mins followed viral infection measured after 2 to 3 days by naphthalene black dye-based plaque reduction assay; type: functional, cell-based
[11] = Antiviral activity against Influenza A virus A/Washington/29/2009(H1N1) infected in MDCK cells expressing ST6Gal 1 preincubated with virus and cells for 30 mins followed viral infection measured after 2 to 3 days by naphthalene black dye-based plaque reduction assay; type: functional, cell-based
In short: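 Plaque reduction assay in MDCK cells expressing ST6Gal I instead of regular MDCK cells. Virus stocks were grown in MDCK cells with 2 µg/ml N-acetyl trypsin, harvested at 2 days and clarified, then titered by plaque assay on ST6Gal I-expressing MDCK cells.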

Influenza A virus [12] = test: Antiviral activity against Influenza A virus A/Switzerland/9715293/2013 (H3N2) infected in MDCK cells expressing ST6Gal 1 preincubated with virus and cells for 30 mins followed viral infection measured after 2 to 3 days by naphthalene black dye-based plaque reduction assay; type: functional, cell-based
[13] = Selectivity index, ratio of CC50 for human A549 cells to EC50 for Influenza A virus A/WSN/33(H1N1); type: toxicity; details: read-out: Ratio CC50/EC50
[14] = Selectivity index, ratio of CC50 for human A549 cells to EC50 for Influenza A virus A/Switzerland/9715293/2013 (H3N2); type: toxicity; details: read-out: Ratio CC50/EC50
[15] = Selectivity index, ratio of CC50 for human A549 cells to EC50 for Influenza A virus A/Denmark/528/2009 (H1N1); type: toxicity; details: read-out: Ratio CC50/EC50
[16] = Selectivity index, ratio of CC50 for human A549 cells to EC50 for Influenza A virus A/California/07/2009 (H1N1); type: toxicity; details: read-out: Ratio CC50/EC50

| Structure (SMILES) | inhibition (Influenza A virus [1]) [%] | CC50 (MDCK) [µM] | pEC50 [2] | selectivity ratio [3] | other results |
| --- | --- | --- | --- | --- | --- |
| CC[Si](C)(C)c1ccc(CNC23CC4CC(CC(O)(C4)C2)C3)cc1 | 18.2 | 21.8 | – | – | – |
| C[Si](C)(C)c1ccc(CNC23CC4CC(CC(C4)C2)C3)nc1 | 5.9 | 10.3 | 5.47 | 3 | – |
| C[Si](C)(C)c1ccc(CNC23CC4CC(CC(C4)C2)C3)cc1 | 21.8 | 8 | 5.32 | 1.7 | – |
| C[Si](C)(C)c1ccc(CNC23CC4CC(CC(O)(C4)C2)C3)cc1 | 9.5 | 40.7 | – | 102 | selectivity ratio [4]: 52.3; pEC50 [5]: 5.52; selectivity ratio [6]: 122; selectivity ratio [7]: 122; pEC50 ([2]; Influenza A virus, MDCK): 6.40; pEC50 [8]: 5.92; CC50 (A549): 73.2 µM; pEC50 (Influenza A virus [9]): 6.22; pEC50 [10]: 6.22; pEC50 [11]: 5.85; pEC50 (Influenza A virus [12]): 6.15; selectivity ratio [13]: 183; selectivity ratio [14]: 105; selectivity ratio [15]: 24.4; selectivity ratio [16]: 61 |
| CC(C)[Si](c1ccc(CNC23CC4CC(CC(O)(C4)C2)C3)cc1)(C(C)C)C(C)C | 17.8 | 11.4 | – | – | pEC50 ([2]; Influenza A virus, MDCK): < 5.00 |
| CC(C)(C)c1ccc(CNC23CC4CC(CC(C4)C2)C3)cc1 | 9.9 | 12.8 | 5.46 | 3.7 | – |
| CC(C)(C)c1ccc(CNC23CC4CC(CC(O)(C4)C2)C3)cc1 | 22.3 | 32 | 5.60 | 12.8 | – |
| C[Si](C)(c1ccccc1)c1ccc(CNC23CC4CC(CC(O)(C4)C2)C3)cc1 | 33.6 | 13.3 | 5.23 | 2.3 | – |
